Source: article PMC5204042 (Journal of Breast Cancer, 2016)
Values after ≈ are worked out from the molar mass of the structure shown. “Also recorded” adds a separate entry of the source.

What was measured:
Type in all cases: cell-based
caspase-9 = assay: Caspase-9 activity assay; details: MDAMB-231, compound at IC50, 24 hours, vs untreated
cytochrome c = assay: Mitochondrial cyt c release, immunofluorescence; details: MDAMB-231, compound at IC50, 24 hours
In short: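 Mitochondria were labelled with MitoTracker Red (200 nM, 45 min), and cytochrome c was immunostained with an anti-cyt c antibody followed by FITC anti-mouse secondary (4 h, 37 °C). Coverslips were mounted and examined by fluorescence microscopy for cyt c relocation.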

PKCα = PKCα (Homo sapiens, UniProt P17252); assay: Immunoblotting to detect PKCα translocation from cytosol to plasma membrane; details: MDAMB-231, compound at IC50, 30 minutes, cytosolic PKCα normalized to 100%
[1] = test system: MCF-7 breast cancer cells; assay: MTT viability assay, MCF-7; details: Homo sapiens, MCF7, 48 h, read-out: Anticancer activity (IC50 ± SD) MCF-7
MDAMB-231 cells = assay: DNA fragmentation
caspase-3 = assay: Caspase-3 activity assay; details: MDAMB-231, compound at IC50, 24 hours, vs untreated

translocation of PKC from cytosol to the plasma membrane (PKCα): 17%±1.9% | IC50 [1]: 5 ± 0.8 µg/mL (≈ 13.6 µM)
SMILES: COc1cc(/C=C/C(=O)CC(=O)/C=C/c2ccc(O)c(OC)c2)ccc1O [Curcumin]
increase in caspase-9 activity (caspase-9): 35% | release of cyt c from mitochondria to cytosol (cytochrome c): release of cyt c | genomic DNA fragmentation (MDAMB-231 cells; MDAMB-231, compound at IC50, 12 hours, agarose gel): produced distinct DNA fragments; also recorded: showed DNA fragments of different sizes | genomic DNA fragmentation in presence of NAC (MDAMB-231 cells; MDAMB-231 preincubated with NAC (5 mM)): intact gDNA with no visible appearance of DNA fragments | increase in caspase-3 activity (caspase-3): 65%
